Screening data from PubChem.
Shown are actives, neighbours in structure and some others; about 4.1% of the full set was active somewhere.
hERG protect: compounds protecting human hERG from proarrhythmic drug block; Q12809; CHO-hERG, FluxOR thallium flux, dofetilide IC70 present; activation (rescue from dofetilide block), less the hit threshold, % at 10 µM; 310,000 compounds, 0.51% hits; AID 1511;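 active = activation above the mean of controls blocked by dofetilide plus 5 SD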;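 also: thallium influx through hERG after potassium depolarization seen as dye fluorescence rise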
KCNQ1 inh: human KCNQ1 channel inhibition; P51787; CHO-K1 KCNQ1, FluxOR thallium flux fluorescence; stronger effect = higher value; B-score at 10 µM; 310,000 compounds, 1.3% hits;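 active = compounds whose thallium flux B-score, printed positive for inhibition, exceeds three library SD while starting fluorescence stays within three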;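 also: channel opened by potassium depolarization with thallium stimulus after 20 min compound exposure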
Target sequence (P51787 whole entry, looked up): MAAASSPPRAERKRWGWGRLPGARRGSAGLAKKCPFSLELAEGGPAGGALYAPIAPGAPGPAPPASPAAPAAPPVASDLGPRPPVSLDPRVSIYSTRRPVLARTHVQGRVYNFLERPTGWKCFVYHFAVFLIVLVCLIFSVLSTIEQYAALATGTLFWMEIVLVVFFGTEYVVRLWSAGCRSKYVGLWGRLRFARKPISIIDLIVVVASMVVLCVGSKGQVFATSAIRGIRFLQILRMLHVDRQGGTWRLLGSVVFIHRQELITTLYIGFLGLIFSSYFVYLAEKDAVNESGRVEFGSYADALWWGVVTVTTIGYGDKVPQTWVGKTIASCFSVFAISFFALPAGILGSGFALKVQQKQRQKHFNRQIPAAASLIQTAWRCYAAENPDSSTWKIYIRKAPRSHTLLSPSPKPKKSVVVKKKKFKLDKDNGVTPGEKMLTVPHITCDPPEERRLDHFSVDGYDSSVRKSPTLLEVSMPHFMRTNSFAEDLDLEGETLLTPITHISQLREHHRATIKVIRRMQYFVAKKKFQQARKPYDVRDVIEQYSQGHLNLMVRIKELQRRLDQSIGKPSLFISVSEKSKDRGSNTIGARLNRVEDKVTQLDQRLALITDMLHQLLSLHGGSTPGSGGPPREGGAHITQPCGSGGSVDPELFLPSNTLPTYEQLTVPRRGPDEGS
KCC2 mod: modulators of human KCC2 chloride dependent transport; Q9H2X9; KCC2 cells, thallium flux FluoZin-2 fluorescence; AID 1456; 190,000 compounds, 2.2% hits; B-score of Tl+ flux slope (higher = more flux/activation; lower = inhibition) at 10 µM;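 active = thallium flux slope and its plate-corrected score both differing from the plate sample mean at a set confidence after two filtering rounds, in either direction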;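 also: slope of fluorescence scaled to starting intensity during 10 to 20 s after thallium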
KCNQ1 act: potentiators or activators of human KCNQ1 potassium channel; CHO-K1 KCNQ1, thallium flux FluxOR fluorescence; stronger effect = higher value; B-score at 10 µM; 310,000 compounds, 0.35% hits; AID 2648;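 active = fluorescence ratio B-score, a plate-corrected score, at least three library SD, with initial intensity B-score within 5 SD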
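Test system: CHO-K1 cells stably expressing KCNQ1 / Medium: assay buffer / Also added: depolarizing K+/Tl+ stimulus, K2SO4 and Tl2SO4 each 12.5 mM in 5x stock / Incubation: 90 min dye loading and 20 min compound exposure, both at room temperature / Signal: thallium influx via FluxOR fluorescence, kinetic imaging / Evaluation: B score of baseline-normalized fluorescence ratio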
KCNK3 block: human KCNK3 channel inhibition, primary screen; AID 602410; B-score at 10 µM; 340,000 compounds, 0.84% hits; O14649; CHO-KCNK3 thallium flux, FluxOR fluorescence; stronger effect = lower value;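 active = B-score under library mean minus 4 SD, starting fluorescence ratio at most library mean plus 5 SD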;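 also: more negative B-score means stronger inhibition of thallium flux through KCNK3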
KCNK9 inh: inhibitors of human KCNK9 two-pore domain potassium channel. Q9NPC2. HEK293 KCNK9, FluxOR thallium flux fluorescence; stronger effect = lower value. B-score at 10 µM. 310,000 compounds, 1.2% hits;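 active = ratio B-score over 3 SD below the library mean, with starting fluorescence within 5 SD of its mean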;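 also: negative B-score means less thallium flux so channel inhibition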
KCC2 sec1: KCC2 (human) modulation, secondary assay; normalised thallium flux (F/F0 slope) at 10 µM; 3,700 compounds, 15% hits; shares compounds with KCC2 mod; AID 1713; HEK293-KCC2, thallium flux, FluoZin2 fluorescence; stronger effect = higher value;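 active = thallium flux slope above the same plate's solvent-only control mean plus 3 SD; inconclusive = the two replicate wells disagree; inactive = no significant difference from solvent-only control wells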
KCC2 bumet counter: thallium flux persisting under bumetanide in KCC2 cells, counter-screen secondary assay; HEK293-KCC2 + bumetanide/ouabain, thallium flux FluoZin2; stronger effect = higher value; shares compounds with KCC2 mod; normalized thallium flux at 10 µM; 3,700 compounds, 49% hits;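 active = thallium entry rate above the same plate's blocked-transporter control wells by more than 3 SD; inconclusive = the two repeat wells disagree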;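 also: raw slope of fluorescence over initial fluorescence between 10 and 20 s after thallium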
KCC2 sec2: confirmation of human KCC2 transport modulators; shares compounds with KCC2 mod; HEK293-KCC2, thallium flux FluoZin2 fluorescence; actives lie on both sides; F/F0 rise rate, 10–20 s post-thallium; normalized thallium flux at 10 µM; 3,700 compounds, 23% hits;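 active = thallium flux slope more than 3 SD above or below the plate's solvent-only control mean, mostly below; inconclusive = the two repeat wells disagreed; inactive = no significant shift from solvent-only controls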;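 also: raw slope with 0.1% DMSO as baseline and bumetanide as block control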
HEK counter1: acts in parental HEK cells, KCC2 counter-screen; shares compounds with KCC2 mod; HEK293 parental cells, thallium flux FluoZin2, ouabain; baseline-ratio fluorescence slope, 10–20 s after thallium; thallium flux rate (normalised fluorescence) at 10 µM; 3,700 compounds, 46% hits; AID 1716;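 active = thallium flux rate significantly above the same plate's solvent-only control wells, beyond their mean plus 3 SD; inconclusive = the two replicate wells gave conflicting results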
KCC2 ouabain: confirmation of human KCC2 modulators with ouabain; shares compounds with KCC2 mod; HEK293-KCC2, thallium flux FluoZin2 fluorescence; bidirectional: low = inhibitor, high = activator; raw Tl+ flux slope (below DMSO = inhibition, above = activation) at 10 µM; 3,700 compounds, 48% hits; AID 1717;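 active = thallium flux slope beyond 3 SD from same-plate DMSO control mean in most replicates, usually higher, sometimes lower; inconclusive = repeat tests gave conflicting results; inactive = no significant difference from controls in most replicates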;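 also: slope of initial-normalized fluorescence between seconds 10 and 20 after thallium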
HEK counter2: counter-screen for KCC2 modulators: effect in parental HEK293 cells. thallium flux slope at 10 µM. 3,700 compounds, 33% hits. shares compounds with KCC2 mod. thallium flux FluoZin-2 fluorescence slope;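 active = thallium flux slope above the same plate's solvent-control mean plus 3 SD in both duplicate wells; inconclusive = duplicate wells that disagreed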;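 also: run without ouabain in cells lacking the KCC2 cotransporter; slope of fluorescence scaled to its starting value between 10 and 20 s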
* hit, by the source's call; i = inactive; ? = inconclusive; . = no result given.

SMILES | hERG protect | KCNQ1 inh | KCC2 mod | KCNQ1 act | KCNK3 block | KCNK9 inh | KCC2 sec1 | KCC2 bumet counter | KCC2 sec2 | HEK counter1 | KCC2 ouabain | HEK counter2
Cc1ccc(Cl)c(NC(=O)COC(=O)c2nn(-c3ccccc3)cc2O)c1Cl | . | . | . | . | i | . | . | . | . | . | . | .
COC(=O)C1=C(C)NC(C)=C(C(=O)OC)C1C(=O)OCC(=O)N1CCCCC1C (stereo not drawn) | . | . | . | . | i | . | . | . | . | . | . | .
Cc1ccc2nc(C(=O)N3CCc4c([nH]c5ccccc45)C3c3ccccn3)cn2c1 (stereo not drawn) | -4.0 | i | -1.41 | i | i | i | . | . | . | . | . | .
CCCc1nc2ccccc2c(=O)n1N | -6.9 | i | 12.3* | i | i | i | 0.0107 | 0.00699 | 0.0332 | 0.00838 | 0.0194 | 0.012
Cc1cc(=O)[nH]c(SCC(=O)Nc2cccc(S(=O)(=O)N3CCOCC3)c2)n1 | . | . | . | . | i | . | . | . | . | . | . | .
CCOC(=O)N1CCN(C(=O)c2cc(C)no2)CC1 | -8.2 | i | -3.91* | i | i | i | 0.00724 | 0.00466 | 0.0314 | 0.00722 | 0.0182 | 0.0102
Cc1cc(C(=O)OCC(=O)Nc2ccccc2C(F)(F)F)on1 | . | . | . | . | i | . | . | . | . | . | . | .
CCOCCCn1c(=S)[nH]c2cc3c(cc2c1=O)OCO3 | -12.2 | i | 5.65* | i | i | i | ? | 0.0427* | 0.0352 | 0.0189* | 0.0397* | ?
O=C(NNC(=O)C1CC2CCC1C2)c1sc2ccccc2c1Cl (stereo not drawn) | -8.4 | i | 9.49* | i | i | i | 0.0103 | 0.0409* | 0.0314 | 0.0192* | 0.0246 | 0.0124*
COCCN1C(=O)/C(=C/c2cc3c(cc2Br)OCO3)NC1=S | -7.4 | i | 20.9* | i | i | i | 0.00585 | 0.0471* | 0.0414* | 0.0348* | 0.0411* | 0.0333*
CS(=O)(=O)N(CC(=O)N1CCN(c2ccc(F)cc2)CC1)c1ccc(F)c(Cl)c1 | -9.2 | i | -4.44* | i | i | i | ? | 0.00679 | 0.0277* | 0.00752 | 0.0163* | 0.011
Cc1cccc(N2C(=O)CS/C2=N\NC(=O)c2cccnc2)c1C | -1.4 | i | 1.14 | i | i | i | . | . | . | . | . | .
COc1ccc(C2CCCN2C(=O)Nc2ccc(Cl)cc2)cc1OC (stereo not drawn) | -19.6 | i | -3.35* | i | i | i | 0.00657 | 0.0049 | 0.0302 | 0.00749 | ? | 0.011
COc1ccc(-c2nn(-c3ccccc3)cc2/C=C(\CC(=O)O)c2nc3ccccc3s2)cc1OC | -19.2 | i | -3.81* | i | i | i | 0.007 | 0.006 | 0.0314 | ? | 0.0143* | 0.0105
Cc1cccc(-c2n[nH]c(=S)n2/N=C/C=C/c2ccco2)c1 | -5.6 | i | 19.9* | i | i | i | 0.0057 | 0.0218* | 0.0294 | 0.0178* | 0.0285* | 0.0158*
